Screening results deposited in PubChem BioAssay by several laboratories.
RanGTP-Impb inh: inhibitors of RanGTP-importin-beta interaction, primary screen, biochemical, FRET, CFP-Ran, YFP-importin-beta, homogeneous; cell-free CFP-Ran/YFP-importin-beta FRET ratio; inhibition, % (concentration not given with the values); 300,000 tested, 1.1% active; AID 2216;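 active means more than half of the replicate wells show a fall in the fluorescence ratio signal beyond about 16%, limit read from the data, passing the limit was not always enough; inconclusive means exactly half of the replicate wells pass the set limit; inactive means fewer than half of replicates pass the limit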;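 further: 0% = DMSO wells and 100% = Ran loaded with GDP instead of GTP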
Runt-SMMHC FRET: Runt domain-CBFb-SMMHC interaction inhibition; Cerulean-Runt/Venus-CBFb-SMMHC FRET ratio 530/480, 1 h; Q01196+Q13951; inhibition, % at 20 µM; AID 1434; 220,000 tested, 0.74% active;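 active means mean inhibition across duplicate retests at 20 µM reaching about 50%, limit read from the data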;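 further: 0% = DMSO wells and 100% = wells with excess untagged CBFb-SMMHC; inhibitors lower the FRET ratio by blocking Runt binding to CBFb-SMMHC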
Platelet DG rel: platelet dense granule release activity. human platelet-rich plasma, SFLLRN dense granule ATP release, luminescence. inhibition, %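 (compounds screened at 7.5 µM in platelet-rich plasma)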. 300,000 tested, 0.22% active. AID 1663;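 active means mean replicate score, as percent of positive control, at or above 50; inconclusive means mean below 50 but at least one replicate at or above 50; inactive means mean and every replicate below 50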
Rce1 inh: inhibitors of yeast Ras-converting enzyme. Q03530. yeast membranes, quenched prenylated peptide cleavage fluorescence. calls only. 290,000 tested, 0.27% active. AID 2563;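 active means fall in fluorescence gain of 50% or more versus controls, with final raw signal at or below 3038400; inconclusive means same 50% fall but final raw signal above 3038400; inactive means fall in fluorescence gain under 50%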;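 further: plate controls were neutral control wells for no effect and wells lacking membranes for full effect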
Target sequence (Q03530 whole entry, looked up): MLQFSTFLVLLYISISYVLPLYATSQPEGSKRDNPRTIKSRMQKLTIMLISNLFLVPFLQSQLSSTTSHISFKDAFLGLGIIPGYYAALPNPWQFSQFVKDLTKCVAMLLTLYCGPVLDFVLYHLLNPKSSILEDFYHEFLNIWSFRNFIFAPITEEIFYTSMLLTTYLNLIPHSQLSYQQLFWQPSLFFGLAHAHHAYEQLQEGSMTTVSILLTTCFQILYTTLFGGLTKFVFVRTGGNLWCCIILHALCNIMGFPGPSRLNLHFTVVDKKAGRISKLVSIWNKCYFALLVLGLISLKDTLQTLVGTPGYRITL
Runt-CBFb FRET: blocks binding of human RUNX1 Runt domain to CBFb | Q01196+Q13951 | inhibition, % at 20 µM | Cerulean-Runt/Venus-CBFb FRET ratio 530/480, 1 h | 220,000 tested, 0.46% active;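 active means inhibition over about 50% at 20 µM in the single-dose screen, limit read from the data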;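 further: 0% = DMSO wells and 100% = excess unlabeled CBFb competitor control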
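Measured by: fluorescence energy transfer, 422 nm excitation, 530/480 nm emission; test system: Cerulean-tagged RUNX1 Runt domain (FRET donor) fusion protein; buffer or medium: Tris pH 7.5 buffer with BSA; compound: one dose, 20 µM compound, 1% DMSO; times: two 1 h room-temperature incubations shielded from light; benchmarks: unlabeled CBFb 5 µM, positive control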
* hit, by the source's call. Hits are enriched below; roughly 1.8% of the tested compounds scored in any of these assays.

For O=C(CCc1ccc(S(=O)(=O)N2CCOCC2)cc1)Nc1nccs1 the results were RanGTP-Impb inh 1.3, Runt-SMMHC FRET 146.9, Platelet DG rel 3.7, Rce1 inh inactive and Runt-CBFb FRET 104.0*.
For CC(C)Cc1nnc(NC(=O)c2cc(S(=O)(=O)N(C)C)ccc2N2CCCC2)s1 the results were RanGTP-Impb inh 6.0, Platelet DG rel 6.9 and Rce1 inh inactive.
Screening COc1ccc(-c2ccc(CCC(=O)O)n2CC2CCCO2)cc1 (stereo not given) returned RanGTP-Impb inh inconclusive, Runt-SMMHC FRET 75.4*, Platelet DG rel 4.0, Rce1 inh inactive and Runt-CBFb FRET 31.7.
`CCN1CCCC1CNCc1cccc(OC)c1OCc1ccc(F)cc1` (stereo not given) gave RanGTP-Impb inh -0.2, Runt-SMMHC FRET 1.7, Platelet DG rel 31.1, Rce1 inh inactive and Runt-CBFb FRET -0.2.
For Fc1ccc(-c2ncc3ccccn23)cc1 the results were RanGTP-Impb inh 1.4, Runt-SMMHC FRET 1.4, Platelet DG rel -7.6, Rce1 inh inactive and Runt-CBFb FRET 1.8.
For CC1(C)CC(=O)C2=C(C1)N(CCN1CCOCC1)C1=C(C(=O)CC(C)(C)C1)C2c1cccc(F)c1 the results were RanGTP-Impb inh 129.5*, Runt-SMMHC FRET 77.6*, Platelet DG rel -4.2, Rce1 inh inactive and Runt-CBFb FRET 62.6*.
CCn1cc(S(=O)(=O)c2ccc(OC)cc2)c(=O)c2cc(F)c(N3CCN(C)CC3)cc21 was read as RanGTP-Impb inh 1.3, Platelet DG rel 2.1 and Rce1 inh active.
For O=C(O)C1CCN(c2ccccc2[N+](=O)[O-])CC1 the results were RanGTP-Impb inh 0.9, Runt-SMMHC FRET 0.1, Platelet DG rel 2.5, Rce1 inh inactive and Runt-CBFb FRET -1.1.
Screening CCOC(=O)CNS(=O)(=O)c1cc(-c2n[nH]c(=O)c3ccccc23)ccc1C returned RanGTP-Impb inh 1.8, Runt-SMMHC FRET 2.7, Platelet DG rel 51.3*, Rce1 inh inactive and Runt-CBFb FRET -1.6.
For NS(=O)(=O)c1ccc(N/C=C\C(=O)c2ccc(F)cc2)cc1 the results were RanGTP-Impb inh -3.5, Runt-SMMHC FRET 12.8, Platelet DG rel 26.2, Rce1 inh inactive and Runt-CBFb FRET 4.0.
c1ccc(C2=NN(c3ccccc3)CC2)cc1 was read as RanGTP-Impb inh inconclusive, Runt-SMMHC FRET 25.1, Platelet DG rel inconclusive, Rce1 inh inactive and Runt-CBFb FRET 1.9.
Cc1ccc(-c2nc(CS(=O)(=O)CC(=O)N3CCN(C)CC3)c(C)o2)cc1 was read as RanGTP-Impb inh 158.0*, Platelet DG rel 0.7 and Rce1 inh inactive.
`C=CCOc1ccc(C2C(C(=O)c3cccs3)=C(O)C(=O)N2c2nnc(C)s2)cc1` (stereo not given) gave RanGTP-Impb inh -12.4 and Platelet DG rel 2.4.
CC(OC(=O)c1cc2sccc2n1C)C(=O)NCc1cccs1 (stereo not given) was read as RanGTP-Impb inh 8.8, Runt-SMMHC FRET -2.1, Platelet DG rel -3.1, Rce1 inh inactive and Runt-CBFb FRET -3.0.
For O=C(NC(=S)NNC(=O)c1cccs1)c1ccccc1 the results were RanGTP-Impb inh 0.3, Platelet DG rel -6.4 and Rce1 inh inactive.
COc1ccccc1-c1cc(C(F)(F)F)n2ncc(C(=O)N3CCc4ccccc4C3)c2n1 was read as RanGTP-Impb inh 1.3, Platelet DG rel 2.7 and Rce1 inh inactive.
For CCc1ccc2nc3nc(C)cc(C)c3c(N)c2c1 the results were RanGTP-Impb inh 149.2*, Runt-SMMHC FRET 43.7, Platelet DG rel -4.0, Rce1 inh inactive and Runt-CBFb FRET 9.8.
`COc1ccc2c(c1)sc1nc(-c3ccccc3)cn12` gave RanGTP-Impb inh -1.2, Runt-SMMHC FRET -2.0, Platelet DG rel 54.3*, Rce1 inh inactive and Runt-CBFb FRET -3.6.
Screening CC1(C)CC(=O)C2=C(C1)OC(N)=C(C#N)C2c1ccccc1 (stereo not given) returned RanGTP-Impb inh inconclusive, Runt-SMMHC FRET -0.7, Platelet DG rel 2.1, Rce1 inh inactive and Runt-CBFb FRET -0.5.
`O=C(CCN1CCN(c2ccccc2F)CC1)Nc1cccc(F)c1` gave RanGTP-Impb inh -3.5, Platelet DG rel 2.4 and Rce1 inh inactive.
For Brc1ccc2c(c1)CN1CCCC1=N2 the results were RanGTP-Impb inh 7.5, Platelet DG rel -2.1 and Rce1 inh inactive.
Screening Cc1ccccc1Cn1ccc(NC(=O)c2cc3nc(-c4ccco4)cc(C(F)(F)F)n3n2)n1 returned RanGTP-Impb inh 54.2*, Runt-SMMHC FRET -4.1, Platelet DG rel 6.5, Rce1 inh inactive and Runt-CBFb FRET 5.0.
O=C(NCc1ccccc1)C1=C[C@@H](C2CCCCC2)C[C@@H](OCCCCO)O1 was read as RanGTP-Impb inh -1.5, Platelet DG rel -0.8 and Rce1 inh inactive.
CCN(CC)c1ccc2cc(/C(N)=N/NC(=O)c3cccs3)c(=O)oc2c1 was read as RanGTP-Impb inh 158.8*, Runt-SMMHC FRET -102.1, Platelet DG rel -1.6, Rce1 inh inactive and Runt-CBFb FRET -38.7.
For Cc1cccn2c(=O)c3cc(C(=O)NCCc4ccccc4)c(=N)n(Cc4ccco4)c3nc12 the results were RanGTP-Impb inh 73.5* and Platelet DG rel 5.8.
CCCCC(=O)Nc1nn(CCC)c2nc3ccccc3cc12 was read as RanGTP-Impb inh 62.6*, Runt-SMMHC FRET 33.7, Rce1 inh inactive and Runt-CBFb FRET 19.0.
For Cc1ccc(CN2CCN(c3ccccc3)CC2)o1 the results were RanGTP-Impb inh 0.8, Platelet DG rel -0.5 and Rce1 inh inactive.
`C=CCn1c(NC(=O)c2ccccc2Cl)c(C#N)c2nc3ccccc3nc21` gave RanGTP-Impb inh 123.5*, Runt-SMMHC FRET 85.5*, Platelet DG rel -13.8, Rce1 inh inactive and Runt-CBFb FRET 25.6.
`O=C(NNC(=O)C1[C@H]2CCCC[C@@H]12)c1ccc(=O)oc1` (stereo not given in full) gave RanGTP-Impb inh -0.1, Runt-SMMHC FRET 82.5*, Platelet DG rel -10.0, Rce1 inh inactive and Runt-CBFb FRET 27.6.
`O=C(c1cccc(F)c1)N1CCC2(CC1)NCCc1[nH]cnc12` gave RanGTP-Impb inh -0.7, Platelet DG rel 18.2 and Rce1 inh inactive.
Screening Cc1cccc(NCN2C(=O)c3ccncc3C2=O)n1 returned RanGTP-Impb inh 19.4*, Runt-SMMHC FRET -0.1, Platelet DG rel -4.8, Rce1 inh inactive and Runt-CBFb FRET -2.2.
`COC(=O)C1=NN(N=O)C2(CC(=O)N(c3cc(C)cc(C)c3)C2=O)C1` (stereo not given) gave RanGTP-Impb inh 0.1, Runt-SMMHC FRET -10.4, Platelet DG rel 1.1, Rce1 inh inactive and Runt-CBFb FRET -5.3.
COc1ccc(NC(=O)CN2C(=O)NC(c3ccccc3)(c3ccccc3)C2=O)cc1OC was read as RanGTP-Impb inh 30.8*, Platelet DG rel -1.8 and Rce1 inh inactive.
